# Measurements taken from ChEMBL document CHEMBL2203111, “An Hsp90 modulator that exhibits a unique mechanistic profile” (Bioorg Med Chem Lett, 2012).
# The source made the active and inactive calls. The rule behind the calls is not given here. *1 amine or outer side, *2 acyl side, *3 side chain or, on linkers, in order; H or OH if unused. Where a SMILES comes first, the peptide text is derived from it. [ ]: non-standard residue; d: D form. X1 = O=C([C@H](N[*:1])[C@H](OCc1ccccc1)c1ccccc1)[*:2]; NMeV = CN[C@H](C(=O)O)C(C)C
# Tests used:
# [1] = molecular target: T1, Heat shock protein HSP90 (Homo sapiens) (UniProt P07900+P08238); assay: Binding affinity to HSP90 in human HCT116 cell lysates at 0.6 uM after 1 hr by Western blot based pull down assay; assay type: protein assay; conditions: HCT-116
# Summary of the method: (§1)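 Biotinylated probe incubated with HCT116 cell lysate; neutravidin-agarose beads added to capture probe with bound proteins, beads washed ten times, proteins eluted in sample buffer and resolved by gel/Western blot. Controls: PEGylated biotin linker alone and DMSO.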
# [2] = molecular target: Glyceraldehyde-3-phosphate dehydrogenase (Homo sapiens) (UniProt P04406); assay: Binding affinity to glyceraldehyde-3-phosphate dehydrogenase in human HCT116 cell lysates at 0.6 uM after 1 hr using coomassie blue staining by SDS-PAGE based pull down assay; conditions: HCT-116; summary of the method: as §1
# HCT-116 [3] = assay: Binding affinity to beta tubulin in human HCT116 cell lysates at 0.6 uM after 1 hr using coomassie blue staining by SDS-PAGE based pull down assay; assay type: cell-free; summary of the method: as §1
# HCT-116 [4] = assay: Binding affinity to actin in human HCT116 cell lysates at 0.6 uM after 1 hr using coomassie blue staining by SDS-PAGE based pull down assay; assay type: cell-free; summary of the method: as §1
# [5] = molecular target: T1, Heat shock protein HSP90 (Homo sapiens); assay: Binding affinity to HSP90 in human HCT116 cell lysates at 0.6 uM after 1 hr using coomassie blue staining by SDS-PAGE based pull down assay; assay type: protein assay; conditions: HCT-116; summary of the method: as §1
# Myosin-9 (Homo sapiens) = Myosin-9 (Homo sapiens) (UniProt P35579); assay: Binding affinity to myosin-9 in human HCT116 cell lysates at 0.6 uM after 1 hr using coomassie blue staining by SDS-PAGE based pull down assay; conditions: HCT-116; summary of the method: as §1
# [6] = Binding affinity to N-middle domain of HSP90 expressed in BL21(DE)3 Escherichia coli cells at 5 uM after 2 hrs by Western blotting method based pull down assay
# [7] = molecular target: T1, Heat shock protein HSP90 (Homo sapiens); assay: Binding affinity to HSP90 in human HCT116 cells assessed as increase in staining intensity in cytosol at 5 uM after 72 hrs by immunofluorescence staining analysis; assay type: cell-based; conditions: HCT-116
# Summary of the method: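 HCT116 colon cancer cells treated 72 hours (DMSO as vehicle control, 17-AAG as reference Hsp90 inhibitor); Hsp90 visualized by immunofluorescence with a polyclonal anti-Hsp90 antibody, cytosolic staining intensity compared with DMSO-treated cells.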
# [8] = Competitive binding affinity to N-middle domain of HSP90 expressed in BL21(DE)3 Escherichia coli cells after 1 hr by immunoblotting analysis in the presence of 2-chlorobenzyl 4-((2R,5S,8S,11S,14R)-11,14-dibenzyl-8-isobutyl-5-isopropyl-13-methyl-3,6,9,12,15-pentaoxo-1,4,7,10,13-pentaazacyclopentadecan-2-yl)butylcarbamate
# [9] = Inhibition of binding of recombinant HSP90 to his-tagged HER2 up to 10 uM by Western blotting analysis
# [10] = Inhibition of binding of recombinant HSP90 to his-tagged Akt up to 10 uM by Western blotting analysis
# HCT-116 [11] = assay: Induction of apoptosis in human HCT116 cells assessed as PARP cleavage at 50 uM after 24 hrs by Western blotting analysis; assay type: functional
# Summary of the method: (§2)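 HCT116 cells treated 24 hrs with compound at 0–50 µM; cell lysates analyzed by Western blot for full-length PARP (~113 kDa) and cleaved fragments, full-length PARP quantified relative to untreated cells.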
# HCT-116 [12] = assay: Induction of apoptosis in human HCT116 cells assessed as PARP cleavage after 24 hrs by Western blotting analysis; assay type: functional, cell-based; summary of the method: as §2
# Sequence of Myosin-9 (Homo sapiens) (P35579 whole entry, the tested form may be a part): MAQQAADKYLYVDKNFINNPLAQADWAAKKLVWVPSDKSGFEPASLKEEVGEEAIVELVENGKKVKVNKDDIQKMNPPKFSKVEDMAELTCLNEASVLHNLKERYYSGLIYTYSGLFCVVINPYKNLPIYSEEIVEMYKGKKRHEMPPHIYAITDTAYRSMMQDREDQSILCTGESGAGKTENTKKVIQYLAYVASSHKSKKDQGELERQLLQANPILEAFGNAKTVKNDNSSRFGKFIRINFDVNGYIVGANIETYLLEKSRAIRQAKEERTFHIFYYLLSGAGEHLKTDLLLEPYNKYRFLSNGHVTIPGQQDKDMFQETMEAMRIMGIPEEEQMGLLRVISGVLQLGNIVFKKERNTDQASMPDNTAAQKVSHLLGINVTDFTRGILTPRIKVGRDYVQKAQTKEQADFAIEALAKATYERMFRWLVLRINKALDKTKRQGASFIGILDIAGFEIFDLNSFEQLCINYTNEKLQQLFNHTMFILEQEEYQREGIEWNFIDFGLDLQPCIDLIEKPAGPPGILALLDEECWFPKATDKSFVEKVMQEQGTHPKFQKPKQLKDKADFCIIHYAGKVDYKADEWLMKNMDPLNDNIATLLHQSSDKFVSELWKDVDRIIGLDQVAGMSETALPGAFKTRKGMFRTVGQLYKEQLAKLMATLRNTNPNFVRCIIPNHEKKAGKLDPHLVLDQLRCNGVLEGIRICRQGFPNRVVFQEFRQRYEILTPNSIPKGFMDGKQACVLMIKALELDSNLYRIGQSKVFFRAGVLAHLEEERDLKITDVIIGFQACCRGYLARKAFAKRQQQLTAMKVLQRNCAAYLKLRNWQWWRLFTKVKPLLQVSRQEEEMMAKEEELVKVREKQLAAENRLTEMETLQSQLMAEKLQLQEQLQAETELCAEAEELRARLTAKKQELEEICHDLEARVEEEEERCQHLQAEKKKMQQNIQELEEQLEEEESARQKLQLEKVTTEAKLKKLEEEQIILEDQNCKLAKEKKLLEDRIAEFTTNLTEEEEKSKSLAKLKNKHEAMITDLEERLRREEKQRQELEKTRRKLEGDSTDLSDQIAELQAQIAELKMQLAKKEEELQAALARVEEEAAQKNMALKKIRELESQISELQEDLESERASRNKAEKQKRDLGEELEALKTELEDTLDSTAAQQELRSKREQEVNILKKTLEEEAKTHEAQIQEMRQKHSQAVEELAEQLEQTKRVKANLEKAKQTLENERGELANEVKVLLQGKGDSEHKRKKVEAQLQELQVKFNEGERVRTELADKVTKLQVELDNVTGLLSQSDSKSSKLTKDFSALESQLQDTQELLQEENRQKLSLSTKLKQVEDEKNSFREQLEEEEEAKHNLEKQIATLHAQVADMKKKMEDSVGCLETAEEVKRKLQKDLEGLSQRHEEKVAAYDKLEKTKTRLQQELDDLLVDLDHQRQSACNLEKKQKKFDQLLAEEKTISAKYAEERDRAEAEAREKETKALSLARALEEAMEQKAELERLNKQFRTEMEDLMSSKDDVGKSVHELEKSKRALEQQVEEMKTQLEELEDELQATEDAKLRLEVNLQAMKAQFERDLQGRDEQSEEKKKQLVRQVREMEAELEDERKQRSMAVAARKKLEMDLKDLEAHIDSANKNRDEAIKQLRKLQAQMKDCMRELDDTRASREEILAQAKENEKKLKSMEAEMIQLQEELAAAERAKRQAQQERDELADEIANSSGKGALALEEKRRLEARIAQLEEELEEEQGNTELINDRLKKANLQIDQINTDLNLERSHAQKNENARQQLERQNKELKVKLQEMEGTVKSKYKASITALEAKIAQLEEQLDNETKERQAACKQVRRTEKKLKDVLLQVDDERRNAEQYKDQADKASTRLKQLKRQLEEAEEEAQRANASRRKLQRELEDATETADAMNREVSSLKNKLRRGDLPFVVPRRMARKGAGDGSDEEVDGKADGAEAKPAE
# Sequence of Glyceraldehyde-3-phosphate dehydrogenase (Homo sapiens) (P04406 2-335 limits assumed): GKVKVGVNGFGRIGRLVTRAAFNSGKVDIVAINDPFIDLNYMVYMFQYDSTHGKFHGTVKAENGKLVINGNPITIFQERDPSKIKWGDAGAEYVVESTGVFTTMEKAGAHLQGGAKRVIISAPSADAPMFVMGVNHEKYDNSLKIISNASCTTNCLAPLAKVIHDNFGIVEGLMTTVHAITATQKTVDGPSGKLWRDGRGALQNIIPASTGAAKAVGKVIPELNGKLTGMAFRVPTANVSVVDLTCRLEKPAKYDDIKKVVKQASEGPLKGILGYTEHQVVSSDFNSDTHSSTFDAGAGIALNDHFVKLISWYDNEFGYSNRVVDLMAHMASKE
Structure (SMILES),Activity [1],Activity [2],Activity (HCT-116 [3]),Activity (HCT-116 [4]),Activity [5],Activity (Myosin-9 (Homo sapiens)),Activity [6],Activity [7],IC50 [8] [µM],inhibition [9],inhibition [10],Activity (HCT-116 [11]) [%],Activity (HCT-116 [12])
CC(C)[C@@H]1NC(=O)[C@@H](CCCCNC(=O)OCc2ccccc2Cl)NC(=O)[C@@H](Cc2ccccc2)N(C)C(=O)[C@H](Cc2ccccc2)NC(=O)[C@H](CCCCNC(=O)CCOCCOCCOCCOCCNC(=O)CCCC[C@@H]2SC[C@@H]3NC(=O)N[C@@H]32)NC1=O,inactive,inactive,inactive,inactive,inactive,inactive,,,,,,,
CC(C)C[C@@H]1NC(=O)[C@H](CCCCNC(=O)CCOCCOCCOCCOCCNC(=O)CCCC[C@@H]2SC[C@@H]3NC(=O)N[C@@H]32)NC(=O)[C@@H](CCCCNC(=O)OCc2ccccc2Cl)NC(=O)[C@@H](Cc2ccccc2)N(C)C(=O)[C@H](Cc2ccccc2)NC1=O,Active,Active,Active,Active,Active,Active,Active,,,,,,
CC(C)C[C@@H]1NC(=O)[C@H](C(C)C)N(C)C(=O)[C@@H](CC(C)C)NC(=O)[C@@H](Cc2ccccc2)NC(=O)[C@@H]([C@H](OCc2ccccc2)c2ccccc2)NC1=O (cyclo(L[X1][dF][dL][NMeV])),,,,,,,,Active,1.9,,,,
CC(C)C[C@@H]1NC(=O)[C@H](C(C)C)NC(=O)[C@@H](CCCCNC(=O)OCc2ccccc2Cl)NC(=O)[C@@H](Cc2ccccc2)N(C)C(=O)[C@H](Cc2ccccc2)NC1=O,,,,,,,,Active,6.2,inactive,inactive,48,Dose-dependent effect
